Assay [1] in a line: Growth inhibition of glioblastoma cells (LN18) by the compound (300 uM) upon incubation for 48 hr using MTT assay. Format: functional, Homo sapiens. The method, boiled down:
(§1)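 Human glioblastoma cells were kept in DMEM with 4.5 g/L glucose, 5% FCS and antibiotics, then plated for 24-72 h. They were exposed in fresh complete medium for 24, 48 or 72 h to 0, 100, 200 or 300 µM compound, with stocks in methanol/PBS 1:20. MTT at 0.2 mg/mL was present for the final 2 h. Formazan was dissolved in 0.1 N HCl/2-propanol and read at 540 nm. Readings were expressed relative to untreated cells. Triplicate wells.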
Background: Tetrazolium dyes change colour on reduction, which living cells bring about.

Assay [2] can be described thus: Growth inhibition of glioblastoma cells (LNZ 308) by the compound (200 uM) upon incubation for 24 hours using MTT assay. The format is functional, Homo sapiens. The gist of the method:
as §1

A short description of assay [3]: Growth inhibition of glioblastoma cells (LN18) by the compound (200 uM) upon incubation for 72 hours using MTT assay. Format: functional, Homo sapiens. Also on record: unit not given here. The gist of the method: as §1
Assay [4] is described as follows: Growth inhibition of glioblastoma cells (LNZ 308 cell) by the compound (200 uM) upon incubation for 24 hours using MTT assay. Format: functional, Homo sapiens. Also on record: unit: %. The method, boiled down: as §1
A short description of assay [5]: Growth inhibition of glioblastoma cells (LNZ 308 cell) by the compound (100 uM) upon incubation for 24 hours using MTT assay. The format is functional, Homo sapiens. Also on record: unit not given here. The method, boiled down:
as §1

Assay [6] can be described thus: Growth inhibition of glioblastoma cells (LN18) by the compound (100 uM) upon incubation for 72 hours using MTT assay. The format is functional, Homo sapiens. Also on record: unit: %. The gist of the method: as §1
A short description of assay [7]: Growth inhibition of glioblastoma cells (LNZ 308 cell) by the compound (300 uM) upon incubation for 72 hours using MTT assay. More on the design: unit: %. Format: functional, Homo sapiens. The gist of the method: as §1
The nature of assay [8]: Growth inhibition of glioblastoma cells (LNZ 308 cell) by the compound (200 uM) upon incubation for 48 hours using MTT assay. Format: functional, Homo sapiens. More on the design: unit: %. The gist of the method: as §1
The nature of assay [9]: Growth inhibition of glioblastoma cells (LNZ 308 cell) by the compound (300 uM) upon incubation for 24 hours using MTT assay. More on the design: unit not given here. The format is functional, Homo sapiens. The method, boiled down: as §1
Assay [10] in a line: Growth inhibition of glioblastoma cells (LNZ 308 cell) by the compound (200 uM) upon incubation for 72 hours using MTT assay. The format is functional, Homo sapiens. More on the design: unit: %. The gist of the method:
as §1

Assay [11] in a line: Growth inhibition of glioblastoma cells (LN18) by the compound (100 uM) upon incubation for 48 hours using MTT assay. The format is functional, Homo sapiens. Also on record: unit: %. The gist of the method: as §1
A short description of assay [12]: Growth inhibition of glioblastoma cells (LN18) by the compound (200 uM) upon incubation for 24 hr using MTT assay. The format is functional, Homo sapiens. The method, boiled down:
as §1

Assay [13] is described as follows: Growth inhibition of glioblastoma cells (LNZ 308 cell) by the compound (100 uM) upon incubation for 48 hours using MTT assay. The format is functional, Homo sapiens. More on the design: unit not given here. The gist of the method: as §1
A short description of assay [14]: Growth inhibition of glioblastoma cells (LN18) by the compound (200 uM) upon incubation for 48 hours using MTT assay. Also on record: unit not given here. The format is functional, Homo sapiens. The method, boiled down:
as §1

A short description of assay [15]: Growth inhibition of glioblastoma cells (LN18) by the compound (300 uM) after 24 hr using MTT assay. The format is functional, Homo sapiens. The gist of the method:
as §1

The nature of assay [16]: Growth inhibition of glioblastoma cells (LN18) by the compound (300 uM) upon incubation for 72 hr using MTT assay. The format is functional, Homo sapiens. The method, boiled down: as §1
The nature of assay [17]: Growth inhibition of glioblastoma cells (LNZ 308 cell) by the compound (100 uM) upon incubation for 72 hours using MTT assay. More on the design: unit not given here. Format: functional, Homo sapiens. The method, boiled down: as §1
The nature of assay [18]: Growth inhibition of glioblastoma cells (LNZ 308 cell) by the compound (300 uM) upon incubation for 48 hours using MTT assay. More on the design: unit: %. Format: functional, Homo sapiens. The gist of the method: as §1
The nature of assay [19]: Growth inhibition of glioblastoma cells (LN18) by the compound (300 uM) upon incubation for 24 hours using MTT assay. Format: functional, Homo sapiens. Also on record: unit not given here. The method, boiled down: as §1
A short description of assay [20]: Growth inhibition of glioblastoma cells (LN18) by the compound (100 uM) upon incubation for 24 hours using MTT assay. The format is functional, Homo sapiens. The gist of the method: as §1
The nature of assay [21]: Growth inhibition of glioblastoma cells (LN18) by the compound (300 uM) upon incubation for 48 hours using MTT assay. Format: functional, Homo sapiens. More on the design: unit: %. The gist of the method:
as §1

Assay [22] in a line: Growth inhibition of glioblastoma cells (LN18) by the compound (200 uM) upon incubation for 24 hours using MTT assay. Format: functional, Homo sapiens. More on the design: unit: %. The method, boiled down:
as §1

A short description of assay [23]: Growth inhibition of glioblastoma cells (LN18) by the compound (300 uM) upon incubation for 72 hours using MTT assay. The format is functional, Homo sapiens. Also on record: unit not given here. The gist of the method: as §1
A short description of assay [24]: Growth inhibition of glioblastoma cells (LNZ 308) by the compound (300 uM) upon incubation for 72 hours using MTT assay. The format is functional, Homo sapiens. The gist of the method:
as §1

The nature of assay [25]: Growth inhibition of glioblastoma cells (LNZ 308) by the compound (300 uM) upon incubation for 48 hours using MTT assay. Format: functional, Homo sapiens. The gist of the method: as §1
Assay [26] is described as follows: Growth inhibition of glioblastoma cells (LNZ 308) by the compound (300 uM) upon incubation for 24 hours using MTT assay. The format is functional, Homo sapiens. The method, boiled down: as §1
A short description of assay [27]: Growth inhibition of glioblastoma cells (LNZ 308) by the compound (100 uM) upon incubation for 72 hours using MTT assay. The format is functional, Homo sapiens. The gist of the method:
as §1

Assay [28] is described as follows: Growth inhibition of glioblastoma cells (LNZ 308) by the compound (100 uM) upon incubation for 48 hours using MTT assay. The format is functional, Homo sapiens. The method, boiled down:
as §1

The nature of assay [29]: Growth inhibition of glioblastoma cells (LNZ 308) by the compound (100 uM) upon incubation for 24 hours using MTT assay. The format is functional, Homo sapiens. The gist of the method: as §1
Assay [30] can be described thus: Growth inhibition of glioblastoma cells (LNZ 308) by the compound (200 uM) upon incubation for 48 hours using MTT assay. The format is functional, Homo sapiens. The method, boiled down: as §1
A short description of assay [31]: Growth inhibition of glioblastoma cells (LNZ 308) by the compound (200 uM) upon incubation for 72 hours using MTT assay. Format: functional, Homo sapiens. The gist of the method: as §1
The target of assay [32] is T1, Alpha-mannosidase (Glycine max) (UniProt Q9SEH8).
T1 sequence (whole entry): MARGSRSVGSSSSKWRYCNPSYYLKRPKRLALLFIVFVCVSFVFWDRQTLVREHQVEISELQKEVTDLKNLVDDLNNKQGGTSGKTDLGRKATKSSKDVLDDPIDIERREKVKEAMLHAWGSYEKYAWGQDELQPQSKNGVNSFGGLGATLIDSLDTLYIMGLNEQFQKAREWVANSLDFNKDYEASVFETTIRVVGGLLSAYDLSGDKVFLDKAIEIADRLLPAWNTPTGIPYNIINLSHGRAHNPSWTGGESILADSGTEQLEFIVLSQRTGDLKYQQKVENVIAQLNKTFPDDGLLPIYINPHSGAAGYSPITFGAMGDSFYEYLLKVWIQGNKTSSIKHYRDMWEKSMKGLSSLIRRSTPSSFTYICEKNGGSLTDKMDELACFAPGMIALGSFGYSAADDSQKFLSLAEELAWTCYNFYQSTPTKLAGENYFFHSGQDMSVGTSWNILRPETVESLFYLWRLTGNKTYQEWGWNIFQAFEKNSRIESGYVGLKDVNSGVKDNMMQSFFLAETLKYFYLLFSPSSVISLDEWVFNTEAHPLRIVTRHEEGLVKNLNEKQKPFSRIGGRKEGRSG
The conditions noted are these: Prunus dulcis; 1 mM.

On to `O=C(OCC(NC[C@H]1NC[C@H](O)[C@@H]1O)c1ccccc1)c1cccc(Br)c1` (some centres not stated), for which the Growth inhibition in assay [1] worked out at 29; in [2] it was 5; in [3], 24; in assay [4] it was 5; in [5], 5; in assay [6], 18. The Growth inhibition was determined as 34 in [7]; 23 in assay [8]; 17 in assay [9]; 23 in assay [10]; 21 in assay [11]; 10 in assay [12]. Moreover, the Growth inhibition was 17 in assay [13]; 25 in [14]; 16 in assay [15]; 36 in assay [16]; 13 in assay [17]; 31 in [18].
With `O=C(OCC(NC[C@H]1NC[C@H](O)[C@@H]1O)c1ccccc1)c1ccc(Br)cc1` (some centres not stated), the Growth inhibition in [19] was 92; in [3], 68; in [4], 60; in [5] it was 11; in [6], 31; in assay [7] it was 96. The Growth inhibition in [20] is on record as 5; in [8], 33; in assay [21], 95; in assay [9], 87; in assay [22] it was 67; in [10], 56. Also, the Growth inhibition in assay [11] was determined as 17; in assay [23], 97; in [13], 15; in assay [14], 48; in assay [17], 24; in [18], 78.
In the case of `O=C(OCC(NC[C@H]1NC[C@H](O)[C@@H]1O)c1ccccc1)c1ccc(F)cc1` (some centres not stated), the Growth inhibition in assay [19] was 20; in assay [2], 16; in assay [3] it was 14; in assay [4], 16; in assay [5] it was 4; in [6], 4. For the same compound, the Growth inhibition in assay [7] was determined as 32; in assay [8] it was 18; in assay [21], 24; in assay [9], 21; in assay [22] it was 22; in assay [10], 24. Besides, the Growth inhibition was determined as 5 in assay [11]; 31 in [23]; 10 in [13]; 16 in assay [14]; 8 in assay [17]; 17 in assay [18].
In the case of `OC[C@H](NC[C@H]1NC[C@H](O)[C@@H]1O)c1ccccc1`, the Growth inhibition in assay [19] stood at 22; in [2], 8; in [3], 12; in assay [24] it was 22; in assay [6], 15; in assay [20], 13. The Growth inhibition in assay [21] is recorded as 23; in assay [25], 25; in assay [26] it was 26; in [22] it was 19; in assay [27] it was 5; in assay [28], 19. For the same compound, the Growth inhibition in [11] is given as 16; in assay [29], 0; in assay [23], 22; in [14], 26; in [30] it was 19; in assay [31] it was 13.
By inhibition is commonly meant the relative decrease from the control value, in per cent. Take `OC[C@@H](NC[C@H]1NC[C@H](O)[C@@H]1O)c1ccccc1`: the Growth inhibition in assay [19] came out at 7; in assay [2], 4; in [20], 0; in [26] it was 28; in [22], 17; in [29], 0. In addition, the inhibition in assay [32] was found to be 55%.
As for `O[C@H]1[C@@H](O)CN[C@@H]1CN[C@@H](COCc1cccc(F)c1)c1ccccc1`, the Growth inhibition was found to be 27 in assay [19]; 14 in [2]; 41 in assay [3]; 14 in [4]; 2 in [5]; 12 in assay [6]. Further, the Growth inhibition was determined as 53 in assay [7]; 29 in [8]; 39 in [21]; 34 in assay [9]; 19 in [22]; 27 in [10]. Also, the Growth inhibition in [11] worked out at 6; in assay [23], 76; in assay [13], 6; in assay [14] it was 14; in assay [17] it was 6; in [18], 56.
Turning to `O=C(OCC(NC[C@H]1NC[C@H](O)[C@@H]1O)c1ccccc1)c1ccccc1F` (some centres not stated), the Growth inhibition in assay [19] worked out at 26; in assay [3] it was 14; in assay [4] it was 18; in [5], 0; in assay [6], 3; in assay [7], 26. Besides, the Growth inhibition in assay [8] was 15; in assay [21], 8; in assay [9], 23; in [22] it was 17; in [10] it was 17; in assay [11] it was 7. Further, the Growth inhibition in assay [23] amounted to 15; in assay [13] it was 6; in assay [14], 10; in assay [17] it was 0; in [18], 18.
Turning to `O=C(NCC(NC[C@H]1NC[C@H](O)[C@@H]1O)c1ccccc1)c1cccc(Br)c1` (some centres not stated), the Growth inhibition in [19] was determined as 52; in assay [2] it was 20; in assay [3] it was 61; in [4], 20; in [5] it was 2; in assay [6], 43. Also, the Growth inhibition in [7] is 59; in [8], 40; in [21], 50; in assay [9] it was 50; in [22], 30; in assay [10], 52. Moreover, the Growth inhibition in [11] came out at 20; in [23], 65; in assay [13], 19; in assay [14], 46; in [17] it was 43; in assay [18], 42.

The values above are taken from ChEMBL document CHEMBL1145149, “Functionalized pyrrolidines inhibit alpha-mannosidase activity and growth of human glioblastoma and melanoma cells” (J Med Chem, 2005).
